One compound from ChEMBL document CHEMBL2346587, “Design, synthesis, and evaluation of a water-soluble antofine analogue with high antiproliferative and antitumor activity” (Bioorg Med Chem, 2013) can be followed below.

The structures appear in SMILES notation. Activity calls are given as the source filed them. The rule behind the calls is not given here.

Data set [1] concerns A549. The data set is described as follows: Cell cycle arrest in human A549 cells assessed as accumulation at S phase at 50 nM after 24 hrs by flow cytometry (reference value: 13.38 %). Type of data set: functional. Background: In flow cytometry, cells or beads pass a laser one at a time.
Data set [2] deals with A549. Put plainly: Antitumor activity against paclitaxel-resistant human A549 cells xenografted in athymic nu/nu BALB/c mouse assessed as inhibition of tumor growth at 5 mg/kg, ip administered 35 days post-implantation 3 times a week relative to control. The data set is classed as functional. Particulars: 840 h, route intraperitoneal, read-out: TGI. In a few lines: (§1)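 Female athymic BALB/c nu/nu mice, six weeks old; 2 × 10^6 A549 or A549-Pa cells in 0.1 mL RPMI injected s.c. into right flank on day 0. Dosing began at 95–100 mm3 tumour volume: drug in 1% cremophore in PBS given i.p. three times weekly; controls got vehicle; five mice/group. Tumour volume tracked every 3–5 days; tumours excised and weighed at end; sections immunostained for Ki-67.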

Data set [3] relates to A549. Put plainly: Antitumor activity against human A549 cells xenografted in athymic nu/nu BALB/c mouse assessed as inhibition of Ki-67 expression at 5 to 10 mg/kg, ip administered 35 days post-implantation 3 times a week by immunohistochemistry. The data set is classed as functional, organism-based. In a few lines: as §1
On the technique in general: In xenograft studies the graft and the host belong to different species.

Data set [4] relates to A549. The data set is described as follows: Cell cycle arrest in human A549 cells assessed as accumulation at S phase at 200 nM after 24 hrs by flow cytometry (reference value: 13.38 %). The data set is classed as functional.
Data set [5] deals with ATP-dependent translocase ABCB1 (Homo sapiens, UniProt P08183). The data set is described as follows: Inhibition of P-gp activity in paclitaxel-resistant human A549 cells potentiation of 2.5 uM paclitaxel-induced cytotoxicity at 0.05 uM by SRB assay. The settings on record: a549, 0.05 µM. The data set is classed as cell-based. An outline of the steps:
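A549-Pa cells plated at 5 × 10^4 cells/well and co-treated for 48 h with the compound (0–200 nM) plus paclitaxel or gefitinib; growth inhibition by SRB assay. Combination index computed at the 50% inhibition level as CI = D1/(Dx)1 + D2/(Dx)2, comparing combined versus single-agent concentrations.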
A general note: Sulforhodamine B stains cellular protein and so reports cell mass.

The subject of data set [6] is A549. Put plainly: Cell cycle arrest in human A549 cells assessed as accumulation at S phase at 100 nM after 24 hrs by flow cytometry (reference value: 13.38 %). Type of data set: functional.
Data set [7] relates to A549. Put plainly: Cell cycle arrest in human A549 cells assessed as accumulation at G2/M phase at 400 nM after 24 hrs by flow cytometry (reference value: 22.84 %). Type of data set: functional.
Data set [8] has as its system A549. Put plainly: Cell cycle arrest in human A549 cells assessed as accumulation at sub-G1 phase at 200 nM after 24 hrs by flow cytometry (reference value: 1.40 %). Type of data set: functional.
The nature of data set [9]: Inhibition of Wnt signaling in human A549 cells assessed as reduction in cyclin D1 protein expression at 50 to 400 nM after 24 hrs by Western blot analysis. Type of data set: cell-based. In a few lines: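 A549 cells were seeded at 3 × 10^5 per 60 mm dish, grown 24 h, then given graded compound concentrations for 24 h. Lysis was in boiling SDS buffer, with BCA protein assay. 25–50 µg per lane was run on 8–15% SDS-PAGE and blotted to PVDF. Primary antibodies (1:1000–1:2000) went on overnight at 4 °C, then secondary and ECL read-out.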

Chain of ATP-dependent translocase ABCB1 (P08183 whole entry): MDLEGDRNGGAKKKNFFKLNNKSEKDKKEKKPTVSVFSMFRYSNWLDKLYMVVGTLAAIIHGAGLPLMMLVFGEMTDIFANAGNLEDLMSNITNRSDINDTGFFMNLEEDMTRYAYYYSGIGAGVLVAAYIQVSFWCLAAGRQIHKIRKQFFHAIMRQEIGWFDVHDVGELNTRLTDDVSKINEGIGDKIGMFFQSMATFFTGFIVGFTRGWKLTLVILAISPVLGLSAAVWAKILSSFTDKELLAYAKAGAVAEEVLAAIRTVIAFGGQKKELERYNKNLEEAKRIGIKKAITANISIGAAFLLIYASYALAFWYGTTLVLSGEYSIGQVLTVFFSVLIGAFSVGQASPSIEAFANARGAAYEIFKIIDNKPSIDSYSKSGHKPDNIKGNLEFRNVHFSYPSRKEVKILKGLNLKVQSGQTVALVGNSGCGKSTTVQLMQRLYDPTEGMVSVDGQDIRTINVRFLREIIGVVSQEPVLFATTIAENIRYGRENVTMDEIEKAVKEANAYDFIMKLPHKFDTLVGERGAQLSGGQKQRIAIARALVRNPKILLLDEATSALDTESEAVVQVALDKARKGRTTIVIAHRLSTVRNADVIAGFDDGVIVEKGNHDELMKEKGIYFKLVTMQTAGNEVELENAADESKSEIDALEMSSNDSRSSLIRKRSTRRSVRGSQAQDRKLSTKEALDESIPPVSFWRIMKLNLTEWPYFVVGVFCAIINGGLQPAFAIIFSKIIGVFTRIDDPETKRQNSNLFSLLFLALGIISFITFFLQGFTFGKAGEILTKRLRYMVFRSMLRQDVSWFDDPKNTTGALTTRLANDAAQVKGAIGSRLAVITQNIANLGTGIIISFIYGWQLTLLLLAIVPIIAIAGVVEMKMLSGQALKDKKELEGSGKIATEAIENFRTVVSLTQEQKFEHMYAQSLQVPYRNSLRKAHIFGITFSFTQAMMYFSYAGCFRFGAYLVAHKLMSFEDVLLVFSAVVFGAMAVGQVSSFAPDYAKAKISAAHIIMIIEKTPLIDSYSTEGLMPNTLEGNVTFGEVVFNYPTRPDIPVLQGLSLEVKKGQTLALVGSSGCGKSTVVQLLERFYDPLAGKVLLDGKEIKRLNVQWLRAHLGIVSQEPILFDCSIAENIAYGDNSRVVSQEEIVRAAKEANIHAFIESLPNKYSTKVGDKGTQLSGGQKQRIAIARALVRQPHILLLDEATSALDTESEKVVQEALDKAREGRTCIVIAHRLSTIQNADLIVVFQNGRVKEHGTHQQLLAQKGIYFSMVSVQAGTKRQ

Regarding `COc1ccc2c3c(c4cc(OC)c(OC)cc4c2c1)C[C@@]1(CO)CCCN1C3`, the Activity with A549 [1] stood at 12.08%; in the data set with A549 [4], 10.94%; with A549 [6], 10.78%; in the data set with A549 [7], 20.41%; in the data set with A549 [8], 1.29%. The inhibition in vivo at 5 mg/kg in the data set with A549 [2] stood at 38.4%. For the same compound, the inhibition result (in the data set with A549 [3]; in [9]) was “Active” throughout. Besides, the “fractional inhibitory concentration index (FICI)” value in [5] was found to be 0.242.
